Laboratory results taken from ChEMBL document CHEMBL3244046, “Cardenolide analogues. 7. Synthesis and biological activity of some new steroidal guanylhydrazones” (J Med Chem, 1978).
Activity calls are given as the source filed them.

Experiments:
Left cardiac atrium [1] = assay: Negative inotropic activity in guinea pig left atrium assessed as isometric force of contraction at 10^-8 to 10^-4 M relative to control; type: functional, tissue-based; details: Cavia porcellus
Method in brief: (§1)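 Guinea pig left auricle in Krebs-Henseleit, 32 °C, gassed O2/5% CO2, resting tension about 1 g. Paced with 10-ms rectangular pulses at 100/min, voltage 20% above threshold. Cumulative dose-response curves up to 10⁻⁴ M. Isometric contraction changes computed against control atria.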

Cavia porcellus [2] = organism: Cavia porcellus; assay: Inhibition of Na(+)/K(+) ATPase-mediated phosphohydrolase activity in guinea pig myocardium at 5 X 10^-5 M after 30 mins relative to control; type: tissue-based
Method in brief: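 Crude membranes from guinea pig myocardium (5-10 units activity; unit = µmol Pi liberated/mg protein/h) incubated 37 °C, 30 min. Substrate consumption under 15% without drug. Dose-response curves over 10⁻⁸–10⁻⁴ M, duplicate determinations; values read from curves.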

Cavia porcellus [3] = organism: Cavia porcellus; assay: Inhibition of ouabain-insensitive Mg(2+)-ATPase-mediated phosphohydrolase activity in guinea pig myocardium at 5 X 10^-5 M after 30 mins relative to control; type: tissue-based
Method in brief: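 Guinea pig myocardial crude membranes (5-10 units; µmol Pi/mg protein/h), assayed without Na+ and K+ (ouabain-insensitive activity), with and without drug, 37 °C for 30 min. Substrate use under 15% in drug-free controls. Drug tested 10⁻⁸–10⁻⁴ M in duplicate; values taken from dose-response curves.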

Left cardiac atrium [4] = assay: Inotropic activity in guinea pig left atrium assessed as change in isometric force of contraction at 5 X 10^-5 M relative to control; type: functional, Cavia porcellus; method in brief: as §1
Cavia porcellus [5] = organism: Cavia porcellus; assay: Inhibition of Na(+)/K(+) ATPase-mediated phosphohydrolase activity in guinea pig myocardium at 2 X 10^-6 M after 30 mins relative to control; type: tissue-based
Method in brief: (§2)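 Crude guinea pig myocardial membrane preparation (5-10 units each enzyme; µmol Pi/mg protein/h), incubated 37 °C for 30 min. Substrate consumption stayed below 15%. Dose-response curves spanned 10⁻⁸–10⁻⁴ M in duplicate, and values were read from the curves.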

Cavia porcellus [6] = organism: Cavia porcellus; assay: Inhibition of ouabain-insensitive Mg(2+)-ATPase-mediated phosphohydrolase activity in guinea pig myocardium at 2 X 10^-6 M after 30 mins relative to control; type: tissue-based
Method in brief: (§3)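 Guinea pig myocardial crude membranes were incubated 30 min at 37 °C without Na⁺ and K⁺. Ouabain-insensitive Mg²⁺-ATPase activity was measured as inorganic phosphate released (µmol/mg protein/h), with and without drug. Substrate use stayed under 15%. Dose-response curves covered 10⁻⁸–10⁻⁴ M, run in duplicate, and values were taken from the curves.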

Left cardiac atrium [7] = assay: Inotropic activity in guinea pig left atrium assessed as change in isometric force of contraction at 2 X 10^-6 M relative to control; type: functional, Cavia porcellus
Method in brief: (§4)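 Guinea pig left auricle in Krebs-Henseleit at 32 °C, gassed with O₂/5% CO₂ under about 1 g resting tension. Pacing used 10-ms rectangular pulses at 100/min and 20% above threshold voltage. Change in isometric contraction was referenced to control atria. Cumulative dose-response curves ran up to 10⁻⁴ M.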

Cavia porcellus [8] = organism: Cavia porcellus; assay: Inhibition of Na(+)/K(+) ATPase-mediated phosphohydrolase activity in guinea pig myocardium at 1 X 10^-5 M after 30 mins relative to control; type: tissue-based; method in brief: as §2
Cavia porcellus [9] = organism: Cavia porcellus; assay: Inhibition of ouabain-insensitive Mg(2+)-ATPase-mediated phosphohydrolase activity in guinea pig myocardium at 1 X 10^-5 M after 30 mins relative to control; type: tissue-based; method in brief: as §3
Left cardiac atrium [10] = assay: Inotropic activity in guinea pig left atrium assessed as change in isometric force of contraction at 1 X 10^-5 M relative to control; type: functional, Cavia porcellus; method in brief: as §4
Left cardiac atrium [11] = assay: Toxicity in guinea pig left atrium assessed as tissue arrest at 5 X 10^-5 M relative to control; type: tissue-based, Cavia porcellus; details: 50 µM
Method in brief: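 Electrically paced guinea pig left auricle (Krebs-Henseleit, 32 °C, O₂/5% CO₂, about 1 g resting tension, 10-ms pulses at 100/min, 20% above threshold) given cumulative drug doses up to 10⁻⁴ M. Toxicity was scored as tissue arrest, which follows the inflection of the dose-response curve.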

inhibition (Cavia porcellus [2]) [%]	inhibition (Cavia porcellus [3]) [%]	Imax (Cavia porcellus [3]) [%]	Compound	Activity (Left cardiac atrium [1])	Activity (Left cardiac atrium [4]) [%]	further results
37	45		C[C@]12CC[C@@H](O)C[C@H]1CC[C@@H]1[C@@H]2CC[C@]2(C)[C@@H](/C=N\NC(=N)N)CC[C@@H]12	Active	-10	
55	55		C[C@]12CC[C@H](O)C[C@H]1CC[C@@H]1[C@@H]2CC[C@]2(C)[C@@H](/C=N\NC(=N)N)CC[C@@H]12	Active	-45	
			C[C@]12CC[C@H](O)C[C@H]1CC[C@@H]1[C@@H]2CC[C@]2(C)[C@@H](C3=CC(=O)OC3)CC[C@]12O [DIGITOXIGENIN]			inhibition (Cavia porcellus [5]): 60%; inhibition (Cavia porcellus [6]): 0%; Activity (Left cardiac atrium [7]): 130%
40		43	C[C@]12CC[C@H](O)C[C@@H]1CC[C@@H]1[C@@H]2CC[C@]2(C)[C@@H](/C=N\NC(=N)N)CC[C@@H]12	Active	-50	
54		30	C[C@]12CC[C@H]3[C@@H](CCC4=C[C@@H](O)CC[C@@]43C)[C@@H]1CC[C@@H]2/C=N\NC(=N)N	Active	-18	

Compound	inhibition (Cavia porcellus [2]) [%]	inhibition (Cavia porcellus [3]) [%]	Imax (Cavia porcellus [3]) [%]	Activity (Left cardiac atrium [1])	Activity (Left cardiac atrium [4]) [%]	further results
C[C@]12CC[C@H](O)C[C@H]1CC[C@@H]1[C@@H]2CC[C@]2(C)[C@@H](/C=N\NC(=N)N)CC[C@]12O	53	0				inhibition (Cavia porcellus [8]): 20%; inhibition (Cavia porcellus [9]): 0%; Activity (Left cardiac atrium [10]): 120%; Activity (Left cardiac atrium [11]): Toxic
